Results from ChEMBL document CHEMBL1123430, “Potential tumor- or organ-imaging agents. 26. Polyiodinated 2-substituted triacylglycerols as hepatographic agents” (J Med Chem, 1986).

Experiments:
Rattus norvegicus [1] = experiment: Distribution of radioactivity of radiolabeled compound in heart of female rats 30 minutes after intravenous administration; format: ADME, organism-based; conditions: in vivo, 0.5 h
Rattus norvegicus [2] = experiment: Polyacrylamide Gel Electrophoresis (PAGE) analysis of rat plasma 5 minutes after intravenous administration of radiolabeled compound (below albumin ); format: functional, organism-based
Method in brief: (§1)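 ¹²⁵I-labeled compound, radioiodinated by exchange in a pivalic acid melt, solubilized in normal saline with Tween 20 and given iv to adult female Sprague–Dawley rats (200–250 g), 5–30 μCi/animal, 3–4 rats per time point. Plasma was run on polyacrylamide gels. Gels were sectioned and gamma counted. Radioactivity per band (stacking gel, LDL, HDL, albumin, below albumin) is given as % of total applied; mean ± SEM, n = 3-5.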

Rattus norvegicus [3] = experiment: Distribution of radioactivity of radiolabeled compound in blood of female rats 5 minutes after intravenous administration; format: ADME, organism-based; conditions: in vivo
Rattus norvegicus [4] = experiment: Polyacrylamide Gel Electrophoresis (PAGE) analysis of rat plasma 30 min after intravenous administration of radiolabeled compound (below albumin ); format: functional, organism-based
Method in brief: (§2)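 Gels were sectioned and counted in a γ counter. Radioactivity in each band (stacking gel, LDL, HDL, albumin, below albumin) is expressed as a percentage of the total radioactivity applied to the gel, ± SEM, n = 3-5.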

Rattus norvegicus [5] = experiment: Distribution of radioactivity of radiolabeled compound in kidney of female rats 5 minutes after intravenous administration; format: ADME, organism-based; conditions: in vivo
Rattus norvegicus [6] = experiment: Polyacrylamide Gel Electrophoresis (PAGE) analysis of rat plasma 30 min after intravenous administration of radiolabeled in low-density lipoprotein; format: functional, organism-based; method in brief: as §2
Rattus norvegicus [7] = experiment: Polyacrylamide Gel Electrophoresis (PAGE) analysis of rat plasma 30 min after intravenous administration of radiolabeled compound at concentration of high density; format: functional, organism-based; method in brief: as §2
Rattus norvegicus [8] = experiment: Polyacrylamide Gel Electrophoresis (PAGE) analysis of rat plasma 5 minutes after intravenous administration of radiolabeled in low-density lipoprotein; format: functional, organism-based; method in brief: as §1
Rattus norvegicus [9] = experiment: Distribution of radioactivity of radiolabeled compound in liver of female rats 30 minutes after intravenous administration; format: ADME, organism-based; conditions: in vivo, 0.5 h
Rattus norvegicus [10] = experiment: Polyacrylamide Gel Electrophoresis (PAGE) analysis of rat plasma 30 min after intravenous administration of radiolabeled compound in albumin; format: functional, organism-based; method in brief: as §2
Rattus norvegicus [11] = experiment: Distribution of radioactivity of radiolabeled compound in heart of female rats 5 minutes after intravenous administration; format: ADME, organism-based; conditions: in vivo
Rattus norvegicus [12] = experiment: Distribution of radioactivity of radiolabeled compound in lung of female rats 30 minutes after intravenous administration; format: ADME, organism-based; conditions: in vivo, 0.5 h
Rattus norvegicus [13] = experiment: Distribution of radioactivity of radiolabeled compound in liver of female rats 5 minutes after intravenous administration at; format: ADME, organism-based; conditions: in vivo
Rattus norvegicus [14] = experiment: Distribution of radioactivity of radiolabeled compound in blood of female rats 30 minutes after intravenous administration; format: ADME, organism-based; conditions: in vivo, 0.5 h
Rattus norvegicus [15] = experiment: Distribution of radioactivity of radiolabeled compound in kidney of female rats 30 minutes after intravenous administration; format: ADME, organism-based; conditions: in vivo, 0.5 h
Rattus norvegicus [16] = experiment: Polyacrylamide Gel Electrophoresis (PAGE) analysis of rat plasma 5 min after intravenous administration of radiolabeled compound in albumin; format: functional, organism-based; method in brief: as §2
Rattus norvegicus [17] = experiment: Polyacrylamide Gel Electrophoresis (PAGE) analysis of rat plasma 30 min after intravenous administration of radiolabeled compound concentration of stacking gel; format: functional, organism-based; method in brief: as §2
Rattus norvegicus [18] = experiment: Polyacrylamide Gel Electrophoresis (PAGE) analysis of rat plasma 5 minutes after intravenous administration of radiolabeled in stacking gel; format: functional, organism-based; method in brief: as §1
Rattus norvegicus [19] = experiment: Distribution of radioactivity of radiolabeled compound in lung of female rats 5 minutes after intravenous administration; format: ADME, organism-based; conditions: in vivo
Rattus norvegicus [20] = experiment: Polyacrylamide Gel Electrophoresis (PAGE) analysis of rat plasma 5 minutes after intravenous administration of radiolabeled compound in high density lipoprotein; format: functional, organism-based; method in brief: as §1
Rattus norvegicus [21] = experiment: Percentage parent compound in rat plasma 30 minutes after iv administration of the radiolabeled compound by thin-layer chromatography; format: functional
Method in brief: (§3)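 Liver and plasma were taken at 5 or 30 min. Plasma was extracted by a modified Folch procedure, and liver was homogenized and extracted. Extracts were run on TLC in hexane/ethyl acetate (5:2) for esters or THF/hexane (1:1) for acids, with unlabeled compound as reference. Plates were cut into 1-cm strips and counted. Values are percent ± SEM, n = 3-5.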

Rattus norvegicus [22] = experiment: Polyacrylamide Gel Electrophoresis (PAGE) analysis of rat plasma 30 min after intravenous administration of radiolabeled compound at in high density; format: functional, organism-based; method in brief: as §2
Rattus norvegicus [23] = experiment: Polyacrylamide Gel Electrophoresis (PAGE) analysis of rat plasma 30 min after intravenous administration of radiolabeled compound ( below albumin); format: functional, organism-based; method in brief: as §2
Rattus norvegicus [24] = experiment: Percentage […]/CH3OH extract of the radiolabeled compound in rat plasma 30 minutes after iv administration; format: functional; method in brief: as §3
Rattus norvegicus [25] = experiment: Percentage […]/CH3OH extract of the radiolabeled compound in rat liver 5 minutes after iv administration; format: functional; method in brief: as §3
Rattus norvegicus [26] = experiment: Percentage parent compound in rat liver 30 minutes after iv administration of the radiolabeled compound by thin-layer chromatography; format: functional; method in brief: as §3
Rattus norvegicus [27] = experiment: Polyacrylamide Gel Electrophoresis (PAGE) analysis of rat plasma 5 min after intravenous administration of radiolabeled compound concentration of albumin; format: functional, organism-based; method in brief: as §2
Rattus norvegicus [28] = experiment: Polyacrylamide Gel Electrophoresis (PAGE) analysis of rat plasma 30 min after intravenous administration of radiolabeled compound inlow density lipoprotein; format: functional, organism-based; method in brief: as §2
Rattus norvegicus [29] = experiment: Polyacrylamide Gel Electrophoresis (PAGE) analysis of rat plasma 5 minutes after intravenous administration of radiolabeled compound at in high density lipoprotein; format: functional, organism-based; method in brief: as §1
Rattus norvegicus [30] = experiment: Percentage […]/CH3OH extract of the radiolabeled compound in rat plasma 5 minutes after iv administration; format: functional; method in brief: as §3
Rattus norvegicus [31] = experiment: Percentage parent compound in rat plasma 5 minutes after iv administration of the radiolabeled compound by thin-layer chromatography; format: functional; method in brief: as §3
Rattus norvegicus [32] = experiment: Polyacrylamide Gel Electrophoresis (PAGE) analysis of rat plasma 30 minutes after intravenous administration of radiolabeled in stacking gel; format: functional, organism-based; method in brief: as §2
Rattus norvegicus [33] = experiment: Distribution of radioactivity of radiolabeled compound in liver of female rats 5 minutes after intravenous administration; format: ADME, organism-based; conditions: in vivo
Rattus norvegicus [34] = experiment: Percentage parent compound in rat liver 5 minutes after iv administration of the radiolabeled compound by thin-layer chromatography; format: functional; method in brief: as §3
Rattus norvegicus [35] = experiment: Polyacrylamide Gel Electrophoresis (PAGE) analysis of rat plasma 5 minutes after intravenous administration of radiolabeled compound in stacking gel; format: functional, organism-based; method in brief: as §1
Rattus norvegicus [36] = experiment: Polyacrylamide Gel Electrophoresis (PAGE) analysis of rat plasma 5 minutes after intravenous administration of radiolabeled compound in low-density lipoprotein; format: functional, organism-based; method in brief: as §1
Rattus norvegicus [37] = experiment: Percentage […]/CH3OH extract of the radiolabeled compound in rat liver 30 minutes after iv administration; format: functional; method in brief: as §3
Rattus norvegicus [38] = experiment: Distribution of radioactivity of radiolabeled compound in lung of female rats 5 minutes after intravenous administration at; format: ADME, organism-based; conditions: in vivo
Rattus norvegicus [39] = experiment: Polyacrylamide Gel Electrophoresis (PAGE) analysis of rat plasma 5 minutes after intravenous administration of radiolabeled compound (below albumin); format: functional, organism-based; method in brief: as §1
Rattus norvegicus [40] = experiment: Percentage […]/CH3OH extract of the radiolabeled compound in rat liver 5 minutes after iv administration (+/-SEM); format: functional; method in brief: as §3
Rattus norvegicus [41] = experiment: Polyacrylamide Gel Electrophoresis (PAGE) analysis of rat plasma 30 minutes after intravenous administration of radiolabeled compound (below albumin); format: functional, organism-based; method in brief: as §2
Rattus norvegicus [42] = experiment: Polyacrylamide Gel Electrophoresis (PAGE) analysis of rat plasma after intravenous administration of radiolabeled compound concentration of below albumin […]; format: functional, organism-based; method in brief: as §1
Rattus norvegicus [43] = experiment: Percentage […]/CH3OH extract of the radiolabeled compound in rat plasma 5 minutes after iv administration (+/-SEM); format: functional; method in brief: as §3
Rattus norvegicus [44] = experiment: Percentage […]/CH3OH extract of the radiolabeled compound in rat liver 30 minutes after iv administration (+/-SEM); format: functional; method in brief: as §3
Rattus norvegicus [45] = experiment: Polyacrylamide Gel Electrophoresis (PAGE) analysis of rat plasma 30 minutes after intravenous administration of radiolabeled compound in albumin; format: functional, organism-based; method in brief: as §2
Rattus norvegicus [46] = experiment: Polyacrylamide Gel Electrophoresis (PAGE) analysis of rat plasma 30 minutes after intravenous administration of radiolabeled compound in high density lipoprotein; format: functional, organism-based; method in brief: as §2
Rattus norvegicus [47] = experiment: Percentage […]/CH3OH extract of the radiolabeled compound in rat plasma 30 minutes after iv administration (+/-SEM); format: functional; method in brief: as §3
Rattus norvegicus [48] = experiment: Polyacrylamide Gel Electrophoresis (PAGE) analysis of rat plasma 30 minutes after intravenous administration of radiolabeled compound in low-density lipoprotein; format: functional, organism-based; method in brief: as §2
Rattus norvegicus [49] = experiment: Polyacrylamide Gel Electrophoresis (PAGE) analysis of rat plasma 30 minutes after intravenous administration of radiolabeled compound in stacking gel; format: functional, organism-based; method in brief: as §2

| Structure (SMILES) | Dose (Rattus norvegicus [1]) | Concentration (Rattus norvegicus [2]) | Dose (Rattus norvegicus [3]) | Dose (Rattus norvegicus [5]) | Dose (Rattus norvegicus [9]) | Concentration (Rattus norvegicus [10]) | Dose (Rattus norvegicus [11]) | Dose (Rattus norvegicus [12]) | Dose (Rattus norvegicus [14]) | Dose (Rattus norvegicus [15]) | Concentration (Rattus norvegicus [16]) | Dose (Rattus norvegicus [19]) | Concentration (Rattus norvegicus [20]) | Activity (Rattus norvegicus [21]) | Activity (Rattus norvegicus [26]) | Activity (Rattus norvegicus [31]) | Dose (Rattus norvegicus [33]) | Activity (Rattus norvegicus [34]) | Concentration (Rattus norvegicus [35]) | Concentration (Rattus norvegicus [36]) | also measured |
| --- | --- | --- | --- | --- | --- | --- | --- | --- | --- | --- | --- | --- | --- | --- | --- | --- | --- | --- | --- | --- | --- |
| Nc1c(I)cc(I)c(CCCCCCCCCCCC(=O)O)c1I | 0.73% | 4.8 | 1.21% | 0.77% | 3.63% | 54.4 | 1.15% | 0.66% | 1.06% | 1.46% | 84.6 | 0.95% | 8 | – | – | – | – | – | – | – | Concentration (Rattus norvegicus [4]): 26.3; Concentration (Rattus norvegicus [6]): 3.8; Concentration (Rattus norvegicus [7]): 5.6; Concentration (Rattus norvegicus [8]): 1; Dose (Rattus norvegicus [13]): 6.96%; Concentration (Rattus norvegicus [17]): 11.2; Concentration (Rattus norvegicus [18]): 1.5% |
| CCCCCCCCCCCCCCCC(=O)OCC(COC(=O)CCCCCCCCCCCCCCC)OC(=O)CCCCCCCCCCCc1c(I)cc(I)c(N)c1I | 0.7% | 3 | 2.5% | 0.59% | 5.22% | 48.9 | 0.73% | 1.84% | 1.12% | 1.21% | – | – | – | 34% | 42.9% | 43.2% | 6.62% | 46.4% | 6.9% | 26% | Concentration (Rattus norvegicus [22]): 15.6%; Concentration (Rattus norvegicus [23]): 12.5; Activity (Rattus norvegicus [24]): 54.8%; Activity (Rattus norvegicus [25]): 40.9%; Concentration (Rattus norvegicus [27]): 30.8; Concentration (Rattus norvegicus [28]): 9.7; Concentration (Rattus norvegicus [29]): 33.3%; Activity (Rattus norvegicus [30]): 81.8%; Concentration (Rattus norvegicus [32]): 13.2; Activity (Rattus norvegicus [37]): 61.2%; Dose (Rattus norvegicus [38]): 1.73% |
| CCCCCCCCCCCCCCCC(=O)OCC(COC(=O)CCCCCCCCCCCCCCC)OC(=O)CCc1c(I)cc(I)c(N)c1I | 2.43% | – | 5.99% | 1.18% | 1.22% | – | 1.34% | 0.93% | 3.23% | 1.65% | 14.6 | 1.2% | 57.1 | 86.1% | 47.7% | 75.5% | 1.74% | 72.5% | 4.6% | 20.2% | Concentration (Rattus norvegicus [39]): 2.4; Activity (Rattus norvegicus [40]): 68.4%; Concentration (Rattus norvegicus [41]): 4.4; Concentration (Rattus norvegicus [42]): 69.4 [middle of 4 runs]; Activity (Rattus norvegicus [43]): 79.1%; Activity (Rattus norvegicus [44]): 52.1%; Concentration (Rattus norvegicus [45]): 27; Concentration (Rattus norvegicus [46]): 48.9%; Activity (Rattus norvegicus [47]): 69.4%; Concentration (Rattus norvegicus [48]): 15.7%; Concentration (Rattus norvegicus [49]): 4% |
